From ChEMBL document CHEMBL3616378 (J Med Chem, 2015) come the findings set out here.

Assay [1] concerns the target T1, Metabotropic glutamate receptor 3 (Homo sapiens, UniProt Q14832). Briefly: Agonist activity at human recombinant mGlu3 receptor expressed in AV12 cells assessed as inhibition of forskolin-stimulated cAMP production after 1 hr by fluorescence assay. It counts as functional, cell-based. (Cyclic AMP is a second messenger, typically raised through Gs and lowered through Gi signalling.)

In assay [2] the target is T2, Metabotropic glutamate receptor 2 (Homo sapiens, UniProt Q14416). Put plainly: Agonist activity at human recombinant mGlu2 receptor expressed in AV12 cells assessed as stimulation of Ca2+ mobilization after 1 hr by FLIPR assay. It counts as functional, cell-based. Background: Calcium assays in cells follow changes in intracellular calcium, usually with a dye or a luminescent sensor.
T2 sequence (Q14416 whole entry): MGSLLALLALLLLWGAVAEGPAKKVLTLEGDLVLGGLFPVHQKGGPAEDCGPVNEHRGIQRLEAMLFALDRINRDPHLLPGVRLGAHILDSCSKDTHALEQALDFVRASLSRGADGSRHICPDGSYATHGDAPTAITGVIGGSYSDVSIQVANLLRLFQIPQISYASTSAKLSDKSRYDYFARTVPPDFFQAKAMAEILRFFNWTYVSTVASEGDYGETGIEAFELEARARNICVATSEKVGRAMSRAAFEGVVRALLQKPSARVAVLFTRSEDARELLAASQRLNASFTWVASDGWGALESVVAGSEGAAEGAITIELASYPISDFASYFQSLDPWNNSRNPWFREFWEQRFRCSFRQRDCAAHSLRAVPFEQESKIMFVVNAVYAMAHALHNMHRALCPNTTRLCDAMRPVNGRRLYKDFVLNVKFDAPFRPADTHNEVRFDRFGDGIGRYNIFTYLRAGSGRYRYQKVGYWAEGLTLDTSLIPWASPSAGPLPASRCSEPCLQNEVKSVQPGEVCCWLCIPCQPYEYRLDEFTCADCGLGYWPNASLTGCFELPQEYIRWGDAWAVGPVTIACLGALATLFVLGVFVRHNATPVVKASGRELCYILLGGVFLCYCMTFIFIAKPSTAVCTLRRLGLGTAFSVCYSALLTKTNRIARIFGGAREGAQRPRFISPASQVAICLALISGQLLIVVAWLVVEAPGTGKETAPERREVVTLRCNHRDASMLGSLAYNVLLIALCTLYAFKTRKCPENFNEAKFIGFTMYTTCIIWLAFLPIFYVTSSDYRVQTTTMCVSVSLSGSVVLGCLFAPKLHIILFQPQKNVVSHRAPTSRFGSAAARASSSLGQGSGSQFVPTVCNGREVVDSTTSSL

Assay [3] concerns the target T1, Metabotropic glutamate receptor 3. Briefly: Antagonist activity at human recombinant mGlu3 receptor expressed in AV12 cells assessed as inhibition of glutamate-stimulated Ca2+ mobilization after 1.5 hrs by FLIPR assay. It counts as functional, cell-based.
In assay [4] the target is T2, Metabotropic glutamate receptor 2. Briefly: Displacement of [3H]-459477 from human recombinant mGlu2 receptor expressed in AV12 cells after 90 mins by liquid scintillation counting. It counts as cell-based. In general terms: Displacement assays read how much labelled ligand stays bound in the presence of the test substance.
Assay [5] deals with T1, Metabotropic glutamate receptor 3. Put plainly: Antagonist activity at human recombinant mGlu3 receptor expressed in AV12 cells assessed as reversal of DCG-4-inhibited, forskolin-stimulated cAMP production after 1 hr by fluorescence assay. It counts as functional, cell-based.
Assay [6] addresses T2, Metabotropic glutamate receptor 2. Put plainly: Antagonist activity at human recombinant mGlu2 receptor expressed in AV12 cells assessed as inhibition of glutamate-stimulated Ca2+ mobilization after 1 hr by FLIPR assay. It counts as functional, cell-based. A digest of the protocol: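 AV12 cells stably co-expressing rat EAAT1, Gα15 and human mGlu2 (Bmax 1.35 pmol/mg), plated 85K/well 24 h ahead in medium with 250 µM L-glutamine. Compounds were dissolved from 10 mM stocks in 0.1N NaOH and run as 10-point 3-fold series. Fluo-3 AM Ca2+ transients were read by FLIPR. Read-out was % inhibition of the EC90 glutamate response, with relative IC50 from a four-parameter logistic fit.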

Assay [7] concerns the target T1, Metabotropic glutamate receptor 3. Briefly: Agonist activity at human recombinant mGlu3 receptor expressed in AV12 cells assessed as stimulation of Ca2+ mobilization after 1.5 hrs by FLIPR assay. In kind it is functional, cell-based.
For assay [8] the target is unchanged. Briefly: Displacement of [3H]-459477 from human recombinant mGlu3 receptor expressed in AV12 cells after 90 mins by liquid scintillation counting. In kind it is cell-based.
For assay [9], the target named is T2, Metabotropic glutamate receptor 2. Put plainly: Antagonist activity at human recombinant mGlu2 receptor expressed in AV12 cells assessed as reversal of DCG-4-inhibited, forskolin-stimulated cAMP production after 1 hr by fluorescence assay. It counts as functional, cell-based.
For assay [10] the target is unchanged. Briefly: Agonist activity at human recombinant mGlu2 receptor expressed in AV12 cells assessed as inhibition of forskolin-stimulated cAMP production after 20 min by fluorescence assay.
The target of assay [11] is Metabotropic glutamate receptor 3 (Homo sapiens, UniProt Q14832, Q306L). Put plainly: Agonist activity at human recombinant mGlu3 receptor Q306L mutant expressed in AV12 cells assessed as stimulation of Ca2+ mobilization after 1 hr by FLIPR assay. It counts as functional, cell-based.
Chain of Metabotropic glutamate receptor 3 (Homo sapiens, UniProt Q14832, Q306L) (Q14832 23-879 Q306L limits assumed): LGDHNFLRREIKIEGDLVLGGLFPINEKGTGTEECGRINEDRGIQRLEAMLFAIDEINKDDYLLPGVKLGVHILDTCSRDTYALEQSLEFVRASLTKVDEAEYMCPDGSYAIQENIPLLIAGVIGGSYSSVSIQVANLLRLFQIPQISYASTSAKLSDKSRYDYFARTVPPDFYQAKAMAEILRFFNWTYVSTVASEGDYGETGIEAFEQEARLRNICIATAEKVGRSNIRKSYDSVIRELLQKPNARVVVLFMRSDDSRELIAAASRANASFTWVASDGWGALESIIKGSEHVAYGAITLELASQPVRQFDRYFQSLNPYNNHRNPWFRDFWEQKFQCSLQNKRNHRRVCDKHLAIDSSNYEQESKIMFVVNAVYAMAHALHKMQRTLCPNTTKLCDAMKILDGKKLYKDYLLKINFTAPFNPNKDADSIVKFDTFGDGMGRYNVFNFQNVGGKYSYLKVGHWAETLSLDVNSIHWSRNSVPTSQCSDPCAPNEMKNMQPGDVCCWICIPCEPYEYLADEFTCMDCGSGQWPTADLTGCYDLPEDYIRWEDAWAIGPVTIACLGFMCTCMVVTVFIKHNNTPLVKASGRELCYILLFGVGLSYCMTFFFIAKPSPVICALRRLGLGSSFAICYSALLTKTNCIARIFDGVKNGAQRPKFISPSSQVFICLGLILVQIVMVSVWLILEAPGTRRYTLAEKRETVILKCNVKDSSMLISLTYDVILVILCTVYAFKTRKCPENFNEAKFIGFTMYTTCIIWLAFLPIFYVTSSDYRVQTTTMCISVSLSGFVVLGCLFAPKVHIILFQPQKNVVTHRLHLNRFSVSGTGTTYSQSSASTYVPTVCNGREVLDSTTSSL
For assay [12], the target named is Metabotropic glutamate receptor 3 (Homo sapiens, UniProt Q14832, D279E/Q306L). Put plainly: Agonist activity at human recombinant mGlu3 receptor D279E and Q306L mutant expressed in AV12 cells assessed as stimulation of Ca2+ mobilization after 1 hr by FLIPR assay. In kind it is functional, cell-based.
Chain of Metabotropic glutamate receptor 3 (Homo sapiens, UniProt Q14832, D279E/Q306L) (Q14832 23-879 D279E/Q306L limits assumed): as the sequence (Q14832 23-879 Q306L limits assumed) above, with D257E counted along it
The target of assay [13] is T1, Metabotropic glutamate receptor 3. Briefly: Agonist activity at wild type human recombinant mGlu3 receptor expressed in AV12 cells assessed as stimulation of Ca2+ mobilization after 1 hr by FLIPR assay. It counts as functional, cell-based.
Assay [14] deals with Metabotropic glutamate receptor 3 (Homo sapiens, UniProt Q14832, D279E). Put plainly: Agonist activity at human recombinant mGlu3 receptor D279E mutant expressed in AV12 cells assessed as stimulation of Ca2+ mobilization after 1 hr by FLIPR assay. It counts as functional, cell-based.
Chain of Metabotropic glutamate receptor 3 (Homo sapiens, UniProt Q14832, D279E) (Q14832 23-879 D279E limits assumed): as the sequence (Q14832 23-879 Q306L limits assumed) above, with D257E, L284Q counted along it

T1 sequence (Q14832 whole entry): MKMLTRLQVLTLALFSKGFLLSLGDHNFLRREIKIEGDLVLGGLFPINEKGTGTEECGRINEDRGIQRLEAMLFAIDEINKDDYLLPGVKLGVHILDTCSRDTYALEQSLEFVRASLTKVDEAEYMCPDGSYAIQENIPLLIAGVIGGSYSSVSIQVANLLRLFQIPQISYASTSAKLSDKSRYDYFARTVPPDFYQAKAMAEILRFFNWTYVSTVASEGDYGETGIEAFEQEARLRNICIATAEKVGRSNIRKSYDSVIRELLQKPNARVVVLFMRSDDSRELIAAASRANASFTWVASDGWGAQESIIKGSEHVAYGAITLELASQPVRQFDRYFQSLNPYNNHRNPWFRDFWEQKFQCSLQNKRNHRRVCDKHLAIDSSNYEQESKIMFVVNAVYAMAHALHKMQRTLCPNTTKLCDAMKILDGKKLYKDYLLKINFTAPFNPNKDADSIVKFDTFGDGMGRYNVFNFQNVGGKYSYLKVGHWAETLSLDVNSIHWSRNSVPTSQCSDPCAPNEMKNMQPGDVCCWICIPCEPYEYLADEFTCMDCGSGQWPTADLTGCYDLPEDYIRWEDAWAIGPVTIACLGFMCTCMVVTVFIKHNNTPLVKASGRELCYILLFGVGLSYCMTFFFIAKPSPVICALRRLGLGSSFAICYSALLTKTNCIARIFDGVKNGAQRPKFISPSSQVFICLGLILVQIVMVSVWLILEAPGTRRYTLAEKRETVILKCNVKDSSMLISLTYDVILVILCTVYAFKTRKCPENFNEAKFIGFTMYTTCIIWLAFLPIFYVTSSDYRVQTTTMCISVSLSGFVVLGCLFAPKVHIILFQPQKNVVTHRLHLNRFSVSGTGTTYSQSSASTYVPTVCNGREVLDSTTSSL

As for `N[C@@]1(C(=O)O)C[C@@H](Sc2ccccc2)[C@H]2[C@H](C(=O)O)[C@H]21`, the 50% effective concentration (EC50) in assay [1] was above 25000 nM; in assay [2] it was above 12500 nM; in [7] it was above 25000 nM. For the same compound, the IC50 is 7690 nM in assay [3], 1070 nM in [5] and above 12500 nM in assay [6]. Also, the Ki in [4] turned out to be 420 nM; in [8], 138 nM.
As to `N[C@@]1(C(=O)O)C[C@H](Sc2ccccc2)[C@H]2[C@H](C(=O)O)[C@H]21`, the concentration for a half-maximal effect (EC50) in [1] is above 25000 nM; in assay [2] it was above 25000 nM; in assay [7] it was above 5000 nM. Moreover, the results for the IC50 in assay [9], in assay [3] and in [6] were 15300 nM, 6710 nM and above 12500 nM, respectively. Moreover, the inhibition constant Ki in [4] was found to be 1230 nM; in assay [8], 272 nM.
On to `Cc1nnc(S[C@@H]2C[C@@](N)(C(=O)O)[C@@H]3[C@@H](C(=O)O)[C@@H]32)[nH]1`, for which the EC50 in [1] is 103 nM; in assay [10], 10.4 nM; in [2] it was 39.5 nM; in [7], 105 nM. The inhibition constant (Ki) came out at 121 nM in assay [4] and 62.4 nM in [8].
As for `N[C@@]1(C(=O)O)C[C@@H](Sc2nnc(C(F)(F)F)[nH]2)[C@H]2[C@H](C(=O)O)[C@H]21`, the results for the EC50 in [1] and in [7] were 79.5 nM and 82 nM, respectively. Besides, the 50% inhibitory concentration (IC50) in assay [5] was 528 nM. Also, in assay [8], the Ki turned out to be 56.7 nM.
`N[C@@]1(C(=O)O)C[C@@H](Sc2nnc(C(F)F)[nH]2)[C@H]2[C@H](C(=O)O)[C@H]21`: the concentration for a half-maximal effect (EC50) was 77.7 nM in [1], 11.8 nM in assay [10], 53.6 nM in assay [2] and above 25000 nM in [7]. The IC50 was 154 nM in assay [3] and 459 nM in assay [5]. In addition, the results for the Ki in assay [4] and in [8] were 95.8 nM and 63.2 nM, respectively.
For `Nc1nnc(S[C@@H]2C[C@@](N)(C(=O)O)[C@@H]3[C@@H](C(=O)O)[C@@H]32)[nH]1`, the EC50 in assay [1] is 74 nM; in assay [10] it was 4.5 nM; in assay [2], 13 nM; in assay [7] it was above 25000 nM. Moreover, the IC50 in assay [3] stood at 94.7 nM. The figures for the Ki in assay [4] and in assay [8] were 67 nM and 58.3 nM, respectively.
On to `CC(C)c1nnc(S[C@@H]2C[C@@](N)(C(=O)O)[C@@H]3[C@@H](C(=O)O)[C@@H]32)[nH]1`, for which the concentration giving a half-maximal response (EC50) in [1] was 281 nM; in assay [10] it was 16.5 nM; in assay [2] it was 87.8 nM; in [7] it was above 25000 nM. Besides, the IC50 in assay [3] was above 12500 nM; in [5], 859 nM. Further, the Ki in assay [4] was found to be 266 nM; in [8], 157 nM.
On to `N[C@@]1(C(=O)O)C[C@@H](Sc2c[nH]nn2)[C@H]2[C@H](C(=O)O)[C@H]21`, for which the EC50 in assay [1] was 235 nM; in assay [10], 12.4 nM; in assay [7] it was above 25000 nM. Moreover, the half-inhibitory concentration (IC50) was found to be 5510 nM in assay [3] and 2380 nM in assay [5]. In addition, the results for the Ki in [4] and in assay [8] were 142 nM and 259 nM, respectively.
As to `N[C@@]1(C(=O)O)C[C@H](Sc2nnc[nH]2)[C@H]2[C@H](C(=O)O)[C@H]21`, the EC50 in assay [1] is 227 nM; in assay [10], 11.2 nM; in assay [7], above 25000 nM. Moreover, the IC50 in [3] was determined as 3100 nM; in assay [5], 4260 nM. Further, the Ki amounted to 60.4 nM in assay [4] and 126 nM in [8].
For the compound `Cc1nnc(S[C@H]2C[C@@](N)(C(=O)O)[C@@H]3[C@@H](C(=O)O)[C@@H]32)[nH]1`, the EC50 in [1] was 96.6 nM; in assay [10], 44.3 nM; in [2] it was 146 nM; in assay [7], above 25000 nM. The IC50 in assay [3] amounted to 3590 nM. Also, the Ki in [4] worked out at 171 nM; in [8], 79 nM.
In the case of `N[C@@]1(C(=O)O)C[C@H](Sc2n[nH]c(C(F)(F)F)n2)[C@H]2[C@H](C(=O)O)[C@H]21`, the EC50 in assay [1] is 30.5 nM; in [7], above 25000 nM. Besides, the IC50 in [3] is 624 nM. Also, the Ki in assay [8] was 43.1 nM.
With `N[C@@]1(C(=O)O)C[C@H](Sc2nnc(C(F)F)[nH]2)[C@H]2[C@H](C(=O)O)[C@H]21`, the EC50 in assay [1] is 27.3 nM; in assay [10], 0.58 nM; in assay [2] it was 6.3 nM; in assay [7] it was above 25000 nM. For the same compound, the 50% inhibitory concentration (IC50) in [3] is 244 nM. Also, the inhibition constant (Ki) in [4] worked out at 13.4 nM; in assay [8] it was 57.5 nM.
On to `Nc1nnc(S[C@H]2C[C@@](N)(C(=O)O)[C@@H]3[C@@H](C(=O)O)[C@@H]32)[nH]1`, for which the EC50 in assay [1] is 112 nM; in assay [10] it was 6.4 nM; in assay [2], 20.1 nM; in assay [7], above 25000 nM. The IC50 in [3] is 3870 nM. In addition, the Ki in assay [4] stood at 27.8 nM; in assay [8], 69 nM.
`CC(C)c1nc(S[C@H]2C[C@@](N)(C(=O)O)[C@@H]3[C@@H](C(=O)O)[C@@H]32)n[nH]1`: the EC50 in [1] was 77.9 nM; in assay [10], 74 nM; in assay [2] it was 242 nM; in assay [7] it was above 25000 nM. The IC50 in assay [3] was found to be 2350 nM. The Ki in assay [4] amounted to 339 nM; in [8], 82.7 nM.
`N[C@@]1(C(=O)O)C[C@H](Sc2c[nH]nn2)[C@H]2[C@H](C(=O)O)[C@H]21`: the EC50 in assay [1] is 92.7 nM; in [10] it was 5.2 nM; in assay [2], 19 nM; in assay [7] it was above 25000 nM. Further, the IC50 in [3] came to 2790 nM. In addition, the Ki in assay [4] came out at 111 nM; in assay [8], 65.1 nM.
For `N[C@@]1(C(=O)O)CC[C@H]2[C@H](C(=O)O)[C@H]21`, the EC50 was 27.9 nM in assay [1], 7 nM in assay [10], 34.4 nM in assay [2] and 140 nM in assay [7]. For the same compound, the inhibition constant Ki in assay [4] is 71.7 nM; in [8], 107 nM.
With `N[C@@H](CCC(=O)O)C(=O)O` [GLUTAMIC ACID], the concentration giving a half-maximal response (EC50) in assay [11] amounted to 1480 nM; in assay [12], 5120 nM; in assay [13] it was 1000 nM; in assay [14] it was 4180 nM.

A word on the EC50: it is the concentration needed to bring the measured effect to its halfway point. As usually defined, the IC50 is the concentration that gives 50% inhibition. In general, Ki refers to a dissociation constant, usually derived from enzyme kinetics or from competition with a known ligand.
